Rtt109 HAT inh – blocks Candida albicans Rtt109/Vps75 acetyltransferase activity. 330,000 compounds, 0.16% hits. inhibition, % at 34.9 µM. Q5AAJ8. purified Rtt109/Vps75, ThioGlo CoA-SH fluorescence, 4 h;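 active = inhibition of at least 50% in every replicate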
FAS-TE inh – inhibitors of human fatty acid synthase thioesterase domain. P49327. recombinant FAS-TE, OMFH fluorogenic substrate, fluorescence endpoint. inhibition, % at 15 µM. 360,000 compounds, 0.67% hits;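 active = compounds whose normalised, plate-corrected inhibition of enzyme fluorescence in the single-dose primary screen is 50% or more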;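 note: 0% = DMSO with enzyme and 100% = substrate without enzyme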
PfM18AAP inh-1 – blocks P. falciparum M18 aspartyl aminopeptidase | recombinant PfM18AAP, H-Glu-NHMec fluorogenic cleavage | 290,000 compounds, 1.2% hits | inhibition, % at 7.35 µM;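 active = inhibition above the campaign mean inhibition over all tested compounds plus 3 SD, cut at about 28% in these data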;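 note: 0% = plate median of test compound wells and 100% = 2 mM ZnCl2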
HDAC3 inh – human HDAC3 inhibition; recombinant HDAC3, fluorogenic peptide/trypsin coupled, fluorescence; 320,000 compounds, 0.15% hits; O15379; inhibition, % at 8.3 µM; in the data active = inhibition above about 26%, passing the limit was not always enough
UCH37 DUB inh – human UCH37 deubiquitinating enzyme inhibition. 330,000 compounds, 0.33% hits. purified proteasome/UCH37, Ub-AMC cleavage fluorescence. inhibition, % (concentration not given with the values). AID 588478. Q9Y5K5;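 active = mean inhibition over replicate wells above about 20%, limit read from the data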;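 note: 0% = compound-free wells with enzyme and 100% = wells lacking proteasome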
Target sequence (Q9Y5K5 whole entry, looked up): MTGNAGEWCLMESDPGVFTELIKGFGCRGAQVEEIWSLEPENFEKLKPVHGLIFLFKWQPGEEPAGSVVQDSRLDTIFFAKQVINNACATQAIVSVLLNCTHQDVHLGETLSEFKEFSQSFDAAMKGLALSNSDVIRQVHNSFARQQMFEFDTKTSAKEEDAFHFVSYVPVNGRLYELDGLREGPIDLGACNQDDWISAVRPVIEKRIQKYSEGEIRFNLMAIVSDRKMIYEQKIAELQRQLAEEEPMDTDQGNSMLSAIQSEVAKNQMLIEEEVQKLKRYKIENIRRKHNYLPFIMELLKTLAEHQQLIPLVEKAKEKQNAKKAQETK
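Material: Human UCH37 enzyme supplied as purified proteasome complex | Schedule: 30 min compound-proteasome preincubation then 25 min substrate reaction, room temperature | Detection: AMC fluorescence from Ub-AMC cleavage, excitation 355 nm, emission 460 nm | Benchmarks: Wells without proteasome as full block, compound-free enzyme plus substrate as uninhibited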
ALR H2O2 inh – blocks human ALR sulfhydryl oxidase activity; purified ALR, DTT oxidation, H2O2 HRP-luminol luminescence; P55789; 290,000 compounds, 3.8% hits; inhibition, % (test concentration not listed); AID 485317;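 active = mean replicate inhibition above about 79%, with every replicate also reaching it, limit read from the data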
PfM18AAP inh-2 – confirmation of Plasmodium falciparum M18 aspartyl aminopeptidase inhibitors. inhibition, % at 7.35 µM. recombinant PfM18AAP, H-Glu-NHMec fluorogenic cleavage. shares compounds with PfM18AAP inh-1. 2,400 compounds, 28% hits;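 active = mean inhibition over replicate wells above the hit cutoff set for the earlier primary screen, cut at about 29% in these data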;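 note: 0% = median of test compound wells and 100% = 2 mM ZnCl2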
CTSL1 counter – counter-screen for PFM18AAP inhibitors: confirmation of human cathepsin L inhibitors; shares compounds with PfM18AAP inh-1; inhibition, % at 5.96 µM; purified cathepsin L1, Z-Leu-Arg-MCA fluorescence; AID 2178; 2,400 tested, under 10 active;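 active = average inhibition across replicates above the hit cutoff set in the earlier primary screen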;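 note: 0% = median of test compound wells and 100% = Z-Phe-Ala-diazomethylketone 1 µM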
Target sequence (P07711 whole entry, looked up): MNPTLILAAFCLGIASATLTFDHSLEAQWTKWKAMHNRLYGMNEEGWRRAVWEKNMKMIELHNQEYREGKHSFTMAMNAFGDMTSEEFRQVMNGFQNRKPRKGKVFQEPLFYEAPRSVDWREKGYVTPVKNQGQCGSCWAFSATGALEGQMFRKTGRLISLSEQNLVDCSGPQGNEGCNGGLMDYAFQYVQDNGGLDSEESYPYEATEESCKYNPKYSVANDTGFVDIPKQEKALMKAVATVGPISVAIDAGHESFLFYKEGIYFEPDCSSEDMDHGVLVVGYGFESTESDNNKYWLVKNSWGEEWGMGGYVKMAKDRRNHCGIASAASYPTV
* = called active by the depositor. Compounds with a hit are over-represented: about 4.6% of the library has one in this group of screens.

For CC1=C(C(=O)O)N2C(=O)C(NC(=O)Cc3ccccc3)C2SC1 (configuration not stated) the results were Rtt109 HAT inh -3, FAS-TE inh -6, PfM18AAP inh-1 48*, HDAC3 inh 1, UCH37 DUB inh 6, ALR H2O2 inh -9, PfM18AAP inh-2 -17 and CTSL1 counter -1.
For O=C(COc1ccccc1)N1CCN(CC2CC=CCC2)CC1 (configuration not stated) the results were Rtt109 HAT inh -7, FAS-TE inh -4, PfM18AAP inh-1 -3, HDAC3 inh -3 and UCH37 DUB inh 4.
COc1ccccc1/C=C1/C(=NO)C2CCN1CC2 was read as UCH37 DUB inh 4.
`CCN(CC)c1ccc(N=Cc2c(O)[nH]c(=O)[nH]c2=O)cc1` gave Rtt109 HAT inh 0, FAS-TE inh -5, PfM18AAP inh-1 44*, HDAC3 inh 8, UCH37 DUB inh 8, ALR H2O2 inh 35, PfM18AAP inh-2 -36 and CTSL1 counter 4.
For CCn1cc(C=C2C(=O)NC(=O)NC2=O)c2ccccc21 the results were Rtt109 HAT inh 3, FAS-TE inh -3, PfM18AAP inh-1 42*, HDAC3 inh 4, UCH37 DUB inh 1, ALR H2O2 inh 1, PfM18AAP inh-2 38* and CTSL1 counter 0.
`CCCC(C)n1[nH]c(=O)c2c1NC(=O)CSC2c1ccc(OC)cc1` (configuration not stated) gave Rtt109 HAT inh 3, FAS-TE inh -7, PfM18AAP inh-1 9, HDAC3 inh -8, UCH37 DUB inh 20* and ALR H2O2 inh 0.
For CC(NC(=O)N1CC1(C)C)c1ccccc1 (configuration not stated) the results were Rtt109 HAT inh -10, FAS-TE inh -11 and UCH37 DUB inh 1.
`Cc1cccc2c1=NC(=O)/C(=C/c1c(O)[nH]c(=O)[nH]c1=O)C=2` gave Rtt109 HAT inh 22, FAS-TE inh -14, PfM18AAP inh-1 5, HDAC3 inh 5, UCH37 DUB inh 4 and ALR H2O2 inh -6.
`Oc1ccc(/C=N/NP(=S)(c2ccccc2)c2ccccc2)cc1O` gave Rtt109 HAT inh 8, FAS-TE inh 8, PfM18AAP inh-1 38*, HDAC3 inh 14, ALR H2O2 inh 99*, PfM18AAP inh-2 1 and CTSL1 counter 0.
Screening COc1ccc(C(=O)O)cc1OC returned Rtt109 HAT inh -8 and FAS-TE inh -6.
For C1=C(c2ccccc2)CCNC1 the results were Rtt109 HAT inh 2, FAS-TE inh -6, PfM18AAP inh-1 -1, HDAC3 inh -5, UCH37 DUB inh 1 and ALR H2O2 inh 3.
For COc1ccc(-n2c(/C=C/c3ccc(O)c(OC)c3)nc3ccccc3c2=O)cc1 the results were Rtt109 HAT inh 15, FAS-TE inh 11, PfM18AAP inh-1 -13, HDAC3 inh 0, UCH37 DUB inh 2 and ALR H2O2 inh 12.
For O=c1[nH]c(=S)[nH]c(O)c1/C=C1/C=c2ccccc2=N1 the results were Rtt109 HAT inh 0, FAS-TE inh -2, PfM18AAP inh-1 44*, HDAC3 inh 11, UCH37 DUB inh 3, ALR H2O2 inh 21, PfM18AAP inh-2 59* and CTSL1 counter -3.
Screening CC[n+]1c(/C=C/N(C)c2ccccc2)sc2ccc(Cl)cc21 returned Rtt109 HAT inh 21, FAS-TE inh -10, PfM18AAP inh-1 36*, HDAC3 inh 1, UCH37 DUB inh 9, PfM18AAP inh-2 -47 and CTSL1 counter 3.
Screening O=C1NC(=O)N(Cc2ccco2)C(=O)/C1=C/c1ccc(-c2cccc([N+](=O)[O-])c2)o1 returned Rtt109 HAT inh -6, FAS-TE inh 2, PfM18AAP inh-1 34*, HDAC3 inh 15, UCH37 DUB inh 8, ALR H2O2 inh 54, PfM18AAP inh-2 -101 and CTSL1 counter -6.
N/C(=N\N=C\c1ccc(O)cc1O)N[N+](=O)[O-] was read as Rtt109 HAT inh -10, FAS-TE inh -6, PfM18AAP inh-1 44*, HDAC3 inh 5, ALR H2O2 inh 20, PfM18AAP inh-2 65* and CTSL1 counter 4.
For C#C[C@]1(O)[C@H](O)CC2C3CC[C@H]4C[C@@H](O)CC[C@]4(C)C3CC[C@@]21C (some centres not stated) the results were FAS-TE inh -3, HDAC3 inh 4 and ALR H2O2 inh 1.
`CC(=NO)c1ccc2ccc3ccccc3c2c1` gave UCH37 DUB inh 3.
`Oc1ccc(/C=N/NP(=S)(c2ccccc2)c2ccccc2)c(O)c1O` gave Rtt109 HAT inh 4, FAS-TE inh 5, PfM18AAP inh-1 33*, HDAC3 inh 8, ALR H2O2 inh 99*, PfM18AAP inh-2 -24 and CTSL1 counter 4.
`COC(=O)Cn1cc(C=C2C(=O)NC(=O)NC2=O)c2ccccc21` gave Rtt109 HAT inh -12, FAS-TE inh -6, PfM18AAP inh-1 49*, HDAC3 inh 9, ALR H2O2 inh 6, PfM18AAP inh-2 30* and CTSL1 counter -7.
Screening S=P(Nn1cnnc1)(c1ccccc1)c1ccccc1 returned Rtt109 HAT inh 4, FAS-TE inh -7, PfM18AAP inh-1 44*, HDAC3 inh -1, UCH37 DUB inh 2, ALR H2O2 inh 1, PfM18AAP inh-2 49* and CTSL1 counter -3.
Cc1c(C=NO)c2ccccc2n1C was read as UCH37 DUB inh 1.
For COc1ccc2c3c([nH]c2c1)C(C)=NCC3 the results were Rtt109 HAT inh 6, FAS-TE inh -4, PfM18AAP inh-1 4, HDAC3 inh -13, UCH37 DUB inh -329 and ALR H2O2 inh 13.
CN1CCC(O)(c2ccccc2)C2CCCC21 (configuration not stated) was read as Rtt109 HAT inh -6, FAS-TE inh -9, PfM18AAP inh-1 -2, HDAC3 inh -2, UCH37 DUB inh 1 and ALR H2O2 inh -4.
CCC(CC(c1ccccc1)c1c(O)c2ccccc2oc1=O)=NNC(N)=S (configuration not stated) was read as UCH37 DUB inh -2.
